This passage reports Activity and GI50 results from ChEMBL document CHEMBL1909636, “Evaluation of the antiproliferative activity of diterpene isonitriles from the sponge Pseudoaxinella flava in apoptosis-sensitive and apoptosis-resistant cancer cell lines” (2011).

Molecules are shown by their SMILES. Calls of active or inactive are those of the source. The rule behind the calls is not given here.

Test [1] has as its system PC-3. In words: Cytotoxicity against human PC3 cells assessed as cell death at IC50 by quantitative video microscopy analysis. It is filed as functional, cell-based. The method in brief:
(§1)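 PC3 cells were treated for 72 h at a single concentration taken from the 72 h MTT growth assay and followed by computer-assisted phase-contrast videomicroscopy. Dead cells were scored as rounded and refringent, and cytostatic action was distinguished as inhibited proliferation without cell death. Morphology was examined at ×100 and, for high-magnification views, ×500.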

Test [2] deals with PC-3. In words: Growth inhibition of human PC3 cells after 72 hrs by MTT colorimetric assay. It is filed as functional. The note with it: PC-3, 72 h. In a few lines:
(§2)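 Cells were exposed to the compound over a range of concentrations for three days (72 h) and growth was read by MTT colorimetric assay. IC50 is the concentration that reduces global growth of the cell population by 50%.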

The subject of test [3] is PC-3. In words: Induction of apoptosis in human PC3 cells assessed as vacuolization after 72 hrs at IC50 by quantitative video microscopy analysis. It is filed as functional, cell-based.
The nature of test [4]: Growth inhibition of human Hs683 cells after 72 hrs by MTT colorimetric assay. It is filed as functional. The note with it: Hs 683, 72 h. The method in brief: as §2
In general terms: Tetrazolium dyes change colour on reduction, which living cells bring about.

A further test deals with A549. In words: Growth inhibition of human A549 cells after 72 hrs by MTT colorimetric assay. It is filed as functional. The note with it: A549, 72 h. The method in brief: as §2
Test [5] is described as follows: Growth inhibition of human U373 cells after 72 hrs by MTT colorimetric assay. It is filed as functional, U-373MG ATCC. The note with it: U373 MG. In a few lines:
as §2

In test [6] the test system is PC-3. In words: Cytostatic activity in human PC3 cells at IC50 by quantitative video microscopy analysis. It is filed as functional, cell-based. In a few lines:
as §1

The subject of the next test is SK-MEL-28. In words: Growth inhibition of human SK-MEL-28 cells after 72 hrs by MTT colorimetric assay. It is filed as functional. The note with it: SK-MEL-28, 72 h. The method in brief:
as §2

The next test deals with LoVo. In words: Growth inhibition of human LoVo cells after 72 hrs by MTT colorimetric assay. It is filed as functional. The method in brief: as §2

Consider `[C-]#[N+][C@@]1(C)CC[C@H]2[C@H]3[C@@H](C(=C)CC[C@H]31)[C@H](CC(=C)C)C[C@@H]2C`, for which the result in the test on PC-3 [1] was Active. In the test with PC-3 [2], the GI50 (commonly the concentration giving 50% growth inhibition) was determined as 7 µM.
`[C-]#[N+][C@@]1(C)CC[C@H]2[C@H]3[C@@H](C(=C)CC[C@H]31)[C@H](C=C(C)C)C[C@@H]2C`: the outcome in the test with PC-3 [1] and in the test with PC-3 [3] was Active. This molecule displayed a GI50 with PC-3 [2] of 7 µM.
In the case of `[C-]#[N+]C(C)(C)C[C@@H]1C[C@H](C)[C@H]2CC[C@](C)([N+]#[C-])[C@@H]3CCC(=C)[C@@H]1[C@H]23`, the GI50 in test [4] turned out to be 4 µM; with A549, 16 µM; in test [5] it was 10 µM; in the test with SK-MEL-28 it was 32 µM; in the test on LoVo it was 3 µM; in the test with PC-3 [2], 3 µM. Also, the outcome in the test on PC-3 [6] was Active.
On to `[C-]#[N+]C(C)(C)C[C@@H]1C[C@H](C)[C@H]2CC[C@H](C)[C@@]3([N+]#[C-])CCC(=C)[C@@H]1[C@H]23` [DIISOCYANOAMPHILECTENE], for which the GI50 in test [4] came to 50 µM; in the test on A549, 42 µM; in [5], 25 µM; in the test on SK-MEL-28 it was 6 µM; with LoVo, 3 µM; with PC-3 [2] it was 1 µM. Besides, the result in the test on PC-3 [6] was Active.
